Test results from publication PMC5558854 (Molecular cell, 2017).
Each block holds one molecule with its values, some of them ahead of it. Where no end group is shown, it is not given here. [ ]: non-standard residue; d: D form. The star is where a group is joined. FITC = O=C1OC2(c3ccc(O)cc3Oc3cc(O)ccc32)c2ccc(NC(=S)*)cc21; pY = N[C@@H](Cc1ccc(OP(=O)(O)O)cc1)C(=O)O

Tests used:
Csk^AS [1] = experiment: Reconstituted cellular system for Lck activation; format: cell-based; settings: HEK 293 cells with CD45, Csk^AS, 3-IB-PP1 5 μM, 1 min, 37 °C, immunoblot
Csk^AS [2] = settings: analog-sensitive allele of Csk; ref Schoenborn et al., 2011; cited from earlier work
J.Lck cells = experiment: Intracellular calcium measurement by flow cytometry; format: cell-based, human; settings: J.Lck cells expressing Lck Y192E/A variants; Indo-1 AM, 37 °C, flow cytometry (Figure S2)
tyrosine phosphatases = experiment: Total protein phosphotyrosine immunoblot after pervanadate treatment; format: cell-based, human; settings: J.Lck cells, Lck Y192E/A variants; pervanadate 100 μM; immunoblot (Figure S2B)
Outline: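 Jurkat-derived cells grown in RPMI with 10% FBS and 2 mM glutamine at 37 °C, 5% CO2. Lck-reconstituted lines checked by immunoblot and sequencing. Cells rinsed in RPMI, resuspended at 5 × 10^6 cells/mL and rested 15 min at 37 °C, then left unstimulated or given pervanadate (100 μM). Lysis in 1% NP-40 (final) with […], NaF, EDTA, PMSF, protease inhibitors and PP2 (25 μM). Immunoblot read-out.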

[3] = biological target: GST Lck SH2 protein (human Lck SH2 domain, residues 123-227, WT) (human, UniProt P06239 123-227); experiment: fluorescence polarisation
GST Lck SH2 protein (human Lck SH2 domain, residues 123-227, WT), sequence (P06239 123-227): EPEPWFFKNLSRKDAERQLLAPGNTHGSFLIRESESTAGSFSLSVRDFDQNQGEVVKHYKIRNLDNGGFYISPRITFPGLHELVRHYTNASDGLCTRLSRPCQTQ

[4] = biological target: GST Lck SH2 Y192E (human Lck SH2 domain, residues 123-227) (human, UniProt P06239 123-227, Y192E); experiment: fluorescence polarisation
GST Lck SH2 Y192E (human Lck SH2 domain, residues 123-227), sequence (P06239 123-227 Y192E): as the sequence (P06239 123-227) above, with Y70E counted along it

Molecule: CC(C)(C)n1nc(Cc2cccc(I)c2)c2c(N)ncnc21 [3-IB-PP1]
CD8/ζ-chain phosphorylation upon Csk^AS inhibition (Csk^AS [1]; N=3, Lck Y192E/A variants): only a minimal increase
C-terminal tail (Y505) phosphorylation upon Csk^AS inhibition (Csk^AS [1]; CD8/ζ, N=3, Lck Y192F): the Y192F mutant is dephosphorylated by CD45
inhibition of Csk^AS (Csk^AS [2]): inhibited

Molecule: C[C@H](CCC(=O)O)C[C@H](C)C[C@H](C)C(=O)/C=C(\O)[C@H](C)C[C@H](C)C/C=C/[C@@H](C)[C@@H](O)[C@@H](C)[C@@H](O)C[C@@H]1CC[C@@](C)([C@H]2CC[C@@](C)([C@@H](C)O)O2)O1 [ionomycin]
calcium response to ionomycin (J.Lck cells): responded robustly

Molecule: pervanadate
Lck autophosphorylation upon pervanadate treatment (tyrosine phosphatases): robust autophosphorylation

binding result [3]: binds
binding result [4]: binds
Molecule: {FITC}-TEGQ[pY]QPQP [FITC-TEGQ[pY]QPQP, phosphopeptide of the Lck C-terminal tail]
